Results from ChEMBL document CHEMBL3297658, “Potent fluorinated agelastatin analogues for chronic lymphocytic leukemia: design, synthesis, and pharmacokinetic studies” (J Med Chem, 2014).

How the values were obtained:
[1] = Antitumor activity against CLL3 cells isolated from CLL patient assessed as cell viability after 48 hrs by FACS analysis; assay type: functional, cell-based; conditions: Homo sapiens
Summary of the method: (§1)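 Primary CLL patient cells or JVM-2 line cultured 48 h (37 °C, 5% CO2) in RPMI + 10% FBS with graded compound. Stained 30 min at 37 °C with 40 nM DiOC6 and 10 μg/mL PI, then flow cytometry (525 nm DiOC6, 600 nm PI). Viability = % DiOC6+/PI− relative to untreated or vehicle control. EC50 and SE fitted from dose–response curves.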

[2] = Antitumor activity against CLL2 cells isolated from CLL patient assessed as cell viability after 48 hrs by FACS analysis; assay type: functional, cell-based, Homo sapiens; conditions: Homo sapiens, CLL2, 48 h; summary of the method: as §1
[3] = Antitumor activity against CLL4 cells isolated from CLL patient assessed as cell viability after 48 hrs by FACS analysis; assay type: functional, cell-based; conditions: Homo sapiens; summary of the method: as §1
[4] = Antitumor activity against human JVM2 cells assessed as cell viability after 48 hrs by FACS analysis; assay type: functional, cell-based; conditions: JVM-2, 48 h; summary of the method: as §1
[5] = Antitumor activity against CLL5 cells isolated from CLL patient assessed as cell viability after 48 hrs by FACS analysis; assay type: functional, cell-based; conditions: Homo sapiens; summary of the method: as §1
[6] = Antitumor activity against CLL6 cells isolated from CLL patient assessed as cell viability after 48 hrs by FACS analysis; assay type: functional, cell-based; conditions: Homo sapiens, CLL6, 48 h; summary of the method: as §1
[7] = Antitumor activity against CLL1 cells isolated from CLL patient assessed as cell viability after 48 hrs by FACS analysis; assay type: functional, cell-based; conditions: Homo sapiens; summary of the method: as §1
HeLa = assay: Antitumor activity against human HeLa cells assessed as cell viability by MTT assay; assay type: functional, cell-based
Summary of the method: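 Adherent HeLa cells exposed to compound, then medium replaced with 0.5 mg/mL MTT in phenol-red-free RPMI and incubated overnight at 37 °C. Lysed with 15% SDS/0.015 M HCl and OD read at 570 nm once formazan dissolved. EC50 and SE derived from dose–response curves.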

Liver = assay: Metabolic stability in mouse liver microsomes at 100 uM measured after 1 hr by LC/MS analysis in presence of 1 mM NADPH; assay type: ADME
Summary of the method: (§2)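 Microsomes (final protein 5 mg/mL, mouse or human) in 0.1 M sodium phosphate pH 7.4 with compound at 100 μM final (DMSO <1%). Preincubated 5 min at 37 °C, started with NADPH (1 mM final), run 60 min at 37 °C with agitation. Stopped with MeOH and centrifuged; supernatant analysed by LCMS. Controls: zero time, no NADPH, heat-inactivated microsomes, and 7-ethoxycoumarin as CYP substrate.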

Liver microsome = assay: Metabolic stability in human liver microsomes at 100 uM measured after 1 hr by LC/MS analysis in presence of 1 mM NADPH; assay type: ADME; summary of the method: as §2

Row | Structure (SMILES) | EC50 [1] | EC50 [2] | EC50 [3] | EC50 [4] | EC50 [5] | EC50 [6] | EC50 [7] | EC50 (HeLa) | Stability (Liver) | Stability (Liver microsome)
1 | Nc1nc(F)nc2c1ncn2[C@@H]1O[C@H](CO)[C@@H](O)[C@@H]1O [FLUDARABINE] | 0.35 µM | 2.66 µM | 0.64 µM | 10.4 µM | 0.16 µM | 1.6 µM | 17.1 µM | 16 µM |  | 
2 | CN1C(=O)N[C@H]2[C@@H]3NC(=O)c4cc(I)cn4[C@@H]3C[C@]21O |  | 94.9 µM |  | 222 µM |  |  | 25.5 µM | 0.061 µM |  | 
3 | CN1C(=O)N[C@H]2[C@@H]3NC(=O)c4cc(Cl)c(Cl)n4[C@@H]3C[C@]21O | 0.98 µM | 0.52 µM | 4.42 µM | 0.28 µM | 2.02 µM | 7.5 µM | 1.56 µM | 0.6 µM |  | 
4 | CN1C(=O)N[C@H]2[C@@H]3NC(=O)c4cc(Cl)cn4[C@@H]3C[C@]21O |  | 6.05 µM |  | 5.33 µM |  |  | 35.9 µM |  |  | 
5 | CN1C(=O)N[C@H]2[C@@H]3NC(=O)c4ccc(C(F)F)n4[C@@H]3C[C@]21O |  | 5.44 µM |  | 4.66 µM |  |  | 13 µM | 4.01 µM |  | 
6 | CN1C(=O)N[C@H]2[C@@H]3NC(=O)c4ccc(Cl)n4[C@@H]3C[C@]21O | 3.8 µM | 0.32 µM | 1.98 µM | 0.2 µM | 0.34 µM | 2.2 µM | 0.95 µM | 0.63 µM |  | 
7 | CN1C(=O)N[C@H]2[C@@H]3NC(=O)c4cccn4[C@@H]3C[C@]21O |  | 3.9 µM |  | 120 µM |  |  | 541 µM | 61.5 µM | Stable | Stable
8 | CO[C@@]12C[C@@H]3[C@H]([C@@H]1N(C)C(=O)N2C)N(C)C(=O)c1ccc(Br)n13 |  | 47.7 µM |  | 55.7 µM |  |  | 140 µM | 59 µM |  | 
9 | CN1C(=O)N[C@H]2[C@@H]3NC(=O)c4ccc(C#N)n4[C@@H]3C[C@]21O | 8.37 µM | 0.71 µM | 8.41 µM | 38 µM | 4.79 µM | 0.84 µM | 11.1 µM | 3.4 µM |  | 
10 | CN1C(=O)N[C@H]2[C@@H]3NC(=O)c4cc(I)c(Br)n4[C@@H]3C[C@]21O |  | 48.2 µM |  | 162 µM |  |  | 211 µM | 86.7 µM |  | 
11 | CN1C(=O)N[C@H]2[C@@H]3NC(=O)c4cc(C(F)(F)F)cn4[C@@H]3C[C@]21O |  | 4.68 µM |  | 22.8 µM |  |  | 45.1 µM | 19.6 µM |  | 
